Key:
[1] = Estimation of membrane permeability by migration behavior in micellar media; format: ADME
Method in brief: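 Capillary electrophoresis in MEKC mode on untreated fused-silica capillaries (50 µm i.d., 26.5 cm effective length), 300 V/cm, capillary at 37.0 ± 0.1 °C for log k′. Micellar electrolyte: 100 mM sodium cholate in sodium phosphate buffer pH 7.4, I = 0.05. Rinses with 0.1 M NaOH, water, then electrolyte before each run. Hydrodynamic injection at 20 mbar for 5 s. Read-out: log k′.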

[2] = Estimation of membrane permeability; format: ADME
Prothrombin = Prothrombin (Homo sapiens, UniProt P00734); test: Inhibitory activity against thrombin
Serine protease 1 = molecular target: T1, Serine protease 1 (Bos taurus, UniProt P00760); test: Inhibitory activity against bovine Trypsin
T1 sequence (P00760 whole entry): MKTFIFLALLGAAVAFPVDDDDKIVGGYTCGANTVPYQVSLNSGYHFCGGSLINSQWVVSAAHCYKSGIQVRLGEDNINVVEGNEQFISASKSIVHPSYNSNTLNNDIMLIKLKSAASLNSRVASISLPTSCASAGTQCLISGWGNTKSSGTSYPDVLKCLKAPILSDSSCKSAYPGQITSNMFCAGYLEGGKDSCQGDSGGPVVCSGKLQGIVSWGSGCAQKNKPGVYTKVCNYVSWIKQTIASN
Method in brief: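 Bovine trypsin at 0.25 mg/L final in 0.05 mol/L Tris-HCl pH 8.2 (20 °C) with 20 mM CaCl₂. Inhibitor at seven assay levels of […], preincubated 5 min with enzyme at 37 °C. S-2222 chromogenic substrate at assay levels of 15, 25 and 50 µM. A405 read every 10 s for 110 s. Ki obtained by linear regression.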

| Structure (SMILES) | CE logK' [1] | pKa [2] | IC50 (Prothrombin) | Ki (Serine protease 1) |
| --- | --- | --- | --- | --- |
| Cc1cc(OCCc2ccc(CN)c(O)c2)cc(OS(=O)(=O)c2cc(Cl)ccc2Cl)c1 | 0.98 | 8.6 | 933 nM | – |
| COc1ccc(C)cc1S(=O)(=O)Oc1cccc(OCCc2ccc(C(=N)N)c(O)c2)c1 | 1.08 | 6.2 | 575 nM | 28200 nM |
| NCc1ccc(CCOc2cccc(OS(=O)(=O)c3ccccc3)c2)cc1O | 0.85 | 8.3 | 10700 nM | – |
| CCc1cc(OCCc2ccccc2)cc(OS(=O)(=O)c2cc(Cl)ccc2Cl)c1 | 1.85 | – | – | – |
| CCc1cc(OCCc2ccc(CN)cc2)cc(OS(=O)(=O)c2cc(C)ccc2OC)c1 | 0.87 | 9.3 | – | 6170 nM |
| COc1c(Cl)cc(Cl)cc1S(=O)(=O)Oc1cccc(OCCc2ccc(C(=N)N)cc2)c1 | 0.96 | 10.5 | 56.2 nM | 263 nM |
| Cc1cccc(S(=O)(=O)Oc2cccc(OCCc3ccc(CN)cc3)c2)c1 | 0.89 | 9.4 | 58900 nM | – |
| CCc1cc(OCCc2ccc(C(=N)N)cc2)cc(OS(=O)(=O)c2ccccc2)c1 | 0.88 | 10.9 | 25.1 nM | – |
| CCc1cc(OCCc2ccc(C(=N)N)c(O)c2)cc(OS(=O)(=O)c2cc(Cl)cc(Cl)c2OC)c1 | 1.27 | 6.3 | – | – |
| CCc1cc(OCCc2cccc(O)c2)cc(OS(=O)(=O)c2cc(C)ccc2OC)c1 | 1.3 | – | – | – |
| Cc1cc(OCCc2ccc(C(=N)N)c(O)c2)cc(OS(=O)(=O)c2cccc(C)c2)c1 | 1.16 | 6.3 | 135 nM | 32400 nM |
| O=S(=O)(Oc1cccc(OCCc2cccc(O)c2)c1)c1cccc(Cl)c1Cl | 1.41 | – | – | – |
| COc1c(Cl)cc(Cl)cc1S(=O)(=O)Oc1cc(C)cc(OCCc2cccc(O)c2)c1 | 1.57 | – | – | – |
| Cc1cc(OCCc2ccccc2)cc(OS(=O)(=O)c2ccccc2)c1 | 1.51 | – | – | – |
| CCc1cc(OCCc2ccc(CN)c(O)c2)cc(OS(=O)(=O)c2cccc(Cl)c2Cl)c1 | 1.08 | 8.3 | 11200 nM | – |
| CCc1cc(OCCc2cccc(O)c2)cc(OS(=O)(=O)c2ccccc2)c1 | 1.42 | – | – | – |
| Cc1cc(OCCc2ccc(CN)cc2)cc(OS(=O)(=O)c2cccc(Cl)c2Cl)c1 | 0.97 | 9 | 1230 nM | – |
| COc1ccc(C)cc1S(=O)(=O)Oc1cccc(OCCc2ccccc2)c1 | 1.4 | – | – | – |
